Measurements from different studies.
Target: TGF-beta receptor type-2 (TGFBR2, Homo sapiens, UniProt P37173)

O=C(Nc1cccnn1)N1CC(C/C=C/c2cncc(Oc3ccc(C(F)(F)F)cn3)n2)C1 — remaining binding (cell-free assay; competition with immobilised ligand; 1 µM): 100%
O=C(Nc1cnn(-c2csc(C(=O)NC3COC3)c2)c1)Nc1c(F)cccc1Cl — remaining activity (enzyme activity; inhibitor; 5 µM): 82.6%
CC(C)(O)[C@H]1CC[C@H](Nc2ccc3ncc(-c4cccc(C(F)(F)F)c4)n3n2)CC1 — remaining activity (enzyme activity; inhibitor; 1 µM): 73.8%
Cc1sc(C(=O)NC2COC2)cc1-n1cc(NC(=O)Nc2c(F)cccc2Cl)cn1 — remaining activity (enzyme activity; inhibitor; 10 µM): 86.8%
O=C1NC(=O)c2cc(Nc3ccc(F)cc3)c(Nc3ccc(F)cc3)cc21 — remaining signal (cell-free assay; 0.5 µM): 85.2%
CNCc1ccccc1-c1csc([C@@H](C)Nc2nc(C)nc3cc(OC)c(OC)cc23)c1 — remaining binding (cell-free assay; competition with immobilised ligand; 1 µM): 91%
N#CCCc1ccc2c(c1)-c1[nH]c3ccc([N+](=O)[O-])cc3c1CC(=O)N2 — remaining signal (cell-free assay; 0.5 µM): 10.1%
CC(C)(C)c1nc2c(s1)c1nc(N)ncc1c1ccc(NS(=O)(=O)c3c(F)cccc3F)c(F)c12 — remaining activity (enzyme activity; inhibitor; radiometric; 1 µM): 81%
COc1cc2c(N3CCN(C(=O)Nc4ccc(OC(C)C)cc4)CC3)ncnc2cc1OCCCN1CCCCC1 — remaining signal (cell-free assay; 0.5 µM): 102%
Nc1ncnc2occ(-c3ccc(NC(=O)Nc4cc(C(F)(F)F)ccc4F)cc3)c12 — remaining signal (cell-free assay; 20 µM): 99%
CCC(=O)N[C@@H]1CC[C@H](C(=O)N(C)c2ccc(-c3nc4ccccc4o3)cc2)C1 — remaining binding (cell-free assay; competition with immobilised ligand; 1 µM): 100%
Cc1ccc(C(=O)Nc2ccc(CN3CCN(C)CC3)c(C(F)(F)F)c2)cc1C#Cc1cnc2cccnn12 — remaining signal (cell-free assay; 23.5 nM): 76%
